Measured values reported in ChEMBL document CHEMBL3351900, “Conjugation of a nonspecific antiviral sapogenin with a specific HIV fusion inhibitor: a promising strategy for discovering new antiviral therapeutics” (J Med Chem, 2014).
pEC50: −log10 of the molar value. Square brackets hold non-standard residues; d marks the D form. Peptide text beside a SMILES is read from it. * marks the point of attachment. X3 = C=C(C)[C@@H]1CC[C@]2(C(=O)O)CC[C@]3(C)[C@H](CC[C@@H]4[C@@]5(C)CC[C@H](OC(=O)CCc6cn(CC(=O)*)nn6)C(C)(C)[C@@H]5CC[C@]43C)[C@@H]12; X5 = C=C(C)[C@@H]1CC[C@]2(C(=O)OCc3cn(CC(=O)*)nn3)CC[C@]3(C)[C@H](CC[C@@H]4[C@@]5(C)CC[C@H](OC(C)=O)C(C)(C)[C@@H]5CC[C@]43C)[C@@H]12; X6 = CC1(C)CC[C@]2(C(=O)O)CC[C@]3(C)C(=CC[C@@H]4[C@@]5(C)CC[C@H](OC(=O)CCc6cn(CC(=O)*)nn6)C(C)(C)[C@@H]5CC[C@]43C)[C@@H]2C1; βAla = NCCC(=O)O

Tests used:
[1] = tested on: Human immunodeficiency virus 1; experiment: Antiviral activity against HIV1 3B infected in human MT2 cells assessed as inhibition of viral p24 antigen production by ELISA; format: functional, organism-based; conditions: Human immunodeficiency virus 1, 3B
Summary of the method: (§1)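 MT-2 cells (1 × 10⁴) infected with 100 TCID₅₀ virus with or without peptides at graded concentrations. Culture supernatants collected on day 4 postinfection; p24 antigen quantified by ELISA. Percent inhibition and EC₅₀ calculated; tested in triplicate, mean ± standard deviation.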

[2] = Cytotoxicity against human MT2 cells after 4 days by XTT assay; format: cell-based
Summary of the method: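 MT-2 cells (5 × 10⁵/mL) mixed with equal volumes of graded conjugate concentrations and held at 37 °C for 4 days. XTT (1 mg/mL) with 0.02 μM phenazine methosulfate added for 4 h, then A450 read. CC50 calculated from the dose–response.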

[3] = tested on: Human immunodeficiency virus 1; experiment: Antiviral activity against HIV1 BaL infected in human […] cells assessed as inhibition of viral replication; format: functional, organism-based; conditions: Human immunodeficiency virus 1, BaL; summary of the method: as §1
[4] = Selectivity index, ratio of CC50 for human MT2 cells to EC50 for HIV1 3B infected in human MT2 cells; format: toxicity, cell-based; conditions: read-out: Ratio CC50/EC50
[5] = target: GP41 (Human immunodeficiency virus 1) (UniProt Q76270); experiment: Ratio of EC50 for HIV1 gp41-induced cell-cell fusion between viral envelope expressing human HL2/3 cells to CD4/CCR5 receptor expressing TZM-bl cells with wash out to EC50 for HIV1 gp41-induced cell-cell fusion between viral envelope expressing human HL2/3 cells to CD4/CCR5 receptor expressing TZM-bl cells; format: cell-based
Summary of the method: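 Peptides preincubated with TZM-bl cells at 37 °C for 1 h, with or without washing away unbound peptide. EC50 compared between washed and unwashed cells, giving the n-fold change. Triplicates, mean ± SD.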

SMILES | pEC50 [1] | CC50 at 96 h [2] [nM] | pEC50 [3] | selectivity ratio [4] | Ratio EC50 [5]
C=C(C)[C@@H]1CC[C@]2(C(=O)O)CC[C@]3(C)[C@H](CC[C@@H]4[C@@]5(C)CC[C@H](OC(=O)CCc6cn(CC(=O)NCCC(=O)N[C@@H](CC(N)=O)C(=O)N[C@@H](CC(N)=O)C(=O)N[C@@H](Cc7ccc(O)cc7)C(=O)N[C@H](C(=O)N[C@@H](CO)C(=O)N[C@@H](CC(C)C)C(=O)N[C@H](C(=O)N[C@@H](Cc7cnc[nH]7)C(=O)N[C@@H](CO)C(=O)N[C@@H](CC(C)C)C(=O)N[C@H](C(=O)N[C@@H](CCC(=O)O)C(=O)N[C@@H](CCC(=O)O)C(=O)N[C@@H](CO)C(=O)N[C@@H](CCC(N)=O)C(=O)N[C@@H](CC(N)=O)C(=O)N[C@@H](CCC(N)=O)C(=O)N[C@@H](CCC(N)=O)C(=O)N[C@@H](CCC(=O)O)C(=O)N[C@@H](CCCCN)C(=O)N[C@@H](CC(N)=O)C(=O)N[C@@H](CCC(=O)O)C(=O)N[C@@H](CCC(N)=O)C(=O)N[C@@H](CCC(=O)O)C(=O)N[C@@H](CC(C)C)C(=O)N[C@@H](CC(C)C)C(N)=O)[C@@H](C)CC)[C@@H](C)CC)[C@@H](C)O)nn6)C(C)(C)[C@@H]5CC[C@]43C)[C@@H]12 ({X3-βAla}-NNYTSLIHSLIEESQNQQEKNEQELL-NH2) | 6.88 | > 25000 | 7.01 | > 187 | > 85
CC[C@H](C)[C@H](NC(=O)[C@H](CC(C)C)NC(=O)[C@H](CO)NC(=O)[C@H](Cc1cnc[nH]1)NC(=O)[C@@H](NC(=O)[C@H](CC(C)C)NC(=O)[C@H](CO)NC(=O)[C@@H](NC(=O)[C@H](Cc1ccc(O)cc1)NC(=O)[C@H](CC(N)=O)NC(=O)[C@H](CC(N)=O)NC(=O)CCNC(=O)Cn1cc(CCC(=O)O[C@H]2CC[C@]3(C)[C@H]4CC=C5[C@@H]6CC(C)(C)CC[C@]6(C(=O)O)CC[C@@]5(C)[C@]4(C)CC[C@H]3C2(C)C)nn1)[C@@H](C)O)[C@@H](C)CC)C(=O)N[C@@H](CCC(=O)O)C(=O)N[C@@H](CCC(=O)O)C(=O)N[C@@H](CO)C(=O)N[C@@H](CCC(N)=O)C(=O)N[C@@H](CC(N)=O)C(=O)N[C@@H](CCC(N)=O)C(=O)N[C@@H](CCC(N)=O)C(=O)N[C@@H](CCC(=O)O)C(=O)N[C@@H](CCCCN)C(=O)N[C@@H](CC(N)=O)C(=O)N[C@@H](CCC(=O)O)C(=O)N[C@@H](CCC(N)=O)C(=O)N[C@@H](CCC(=O)O)C(=O)N[C@@H](CC(C)C)C(=O)N[C@@H](CC(C)C)C(N)=O ({X6-βAla}-NNYTSLIHSLIEESQNQQEKNEQELL-NH2) | 7.03 | > 25000 | 6.82 | > 266 | 
C=C(C)[C@@H]1CC[C@]2(C(=O)OCc3cn(CC(=O)NCCCC[C@H](NC(=O)CCNC(=O)[C@H](CC(C)C)NC(=O)[C@H](CC(C)C)NC(=O)[C@H](CCC(=O)O)NC(=O)[C@H](CCC(N)=O)NC(=O)[C@H](CCC(=O)O)NC(=O)[C@H](CC(N)=O)NC(=O)[C@H](CCCCN)NC(=O)[C@H](CCC(=O)O)NC(=O)[C@H](CCC(N)=O)NC(=O)[C@H](CCC(N)=O)NC(=O)[C@H](CC(N)=O)NC(=O)[C@H](CCC(N)=O)NC(=O)[C@H](CO)NC(=O)[C@H](CCC(=O)O)NC(=O)[C@H](CCC(=O)O)NC(=O)[C@@H](NC(=O)[C@H](CC(C)C)NC(=O)[C@H](CO)NC(=O)[C@H](Cc4cnc[nH]4)NC(=O)[C@@H](NC(=O)[C@H](CC(C)C)NC(=O)[C@H](CO)NC(=O)[C@@H](NC(=O)[C@H](Cc4ccc(O)cc4)NC(=O)[C@H](CC(N)=O)NC(=O)[C@H](CC(N)=O)NC(C)=O)[C@@H](C)O)[C@@H](C)CC)[C@@H](C)CC)C(N)=O)nn3)CC[C@]3(C)[C@H](CC[C@@H]4[C@@]5(C)CC[C@H](OC(C)=O)C(C)(C)[C@@H]5CC[C@]43C)[C@@H]12 (Ac-NNYTSLIHSLIEESQNQQEKNEQELL[βAla]K(X5)-NH2) | 7.38 | > 25000 | 7.68 | > 603 | 
